From ChEMBL document CHEMBL1135657, “Novel dual inhibitors of AChE and MAO derived from hydroxy aminoindan and phenethylamine as potential treatment for Alzheimer's disease” (J Med Chem, 2002)
pIC50: −log10 of the molar value.

Key:
Acetylcholinesterase [1] = target: T1, Acetylcholinesterase (Homo sapiens, UniProt P22303); experiment: In vitro inhibitory concentration against purified Acetylcholinesterase of human erythrocytes; value ranges from 7.3-50.4
[2] = target: T2, Amine oxidase [flavin-containing] B (Rattus norvegicus, UniProt P19643); experiment: In vitro inhibitory concentration against Monoamine oxidase B of rat brain homogenates; value ranges from 0.4-1.3; assay type: tissue-based
T2 sequence (P19643 whole entry): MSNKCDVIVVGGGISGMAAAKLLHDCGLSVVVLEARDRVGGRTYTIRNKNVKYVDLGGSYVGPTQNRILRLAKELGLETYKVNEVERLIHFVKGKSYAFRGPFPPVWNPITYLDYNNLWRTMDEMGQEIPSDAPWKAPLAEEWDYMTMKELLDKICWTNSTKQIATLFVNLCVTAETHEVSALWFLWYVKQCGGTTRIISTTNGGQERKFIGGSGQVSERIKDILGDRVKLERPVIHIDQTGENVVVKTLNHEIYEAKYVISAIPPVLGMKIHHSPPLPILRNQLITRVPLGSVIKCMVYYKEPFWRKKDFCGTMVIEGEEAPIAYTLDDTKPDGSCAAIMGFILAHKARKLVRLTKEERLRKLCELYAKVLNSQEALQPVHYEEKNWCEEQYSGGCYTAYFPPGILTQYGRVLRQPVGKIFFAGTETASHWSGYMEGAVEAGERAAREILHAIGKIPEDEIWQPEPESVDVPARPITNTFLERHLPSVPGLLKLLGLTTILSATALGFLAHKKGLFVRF

[3] = target: T3, Amine oxidase [flavin-containing] A (Rattus norvegicus, UniProt P21396); experiment: In vitro inhibitory concentration against Monoamine oxidase A of rat brain homogenates; value ranges from 0.5-1.4; assay type: tissue-based
T3 sequence (P21396 whole entry): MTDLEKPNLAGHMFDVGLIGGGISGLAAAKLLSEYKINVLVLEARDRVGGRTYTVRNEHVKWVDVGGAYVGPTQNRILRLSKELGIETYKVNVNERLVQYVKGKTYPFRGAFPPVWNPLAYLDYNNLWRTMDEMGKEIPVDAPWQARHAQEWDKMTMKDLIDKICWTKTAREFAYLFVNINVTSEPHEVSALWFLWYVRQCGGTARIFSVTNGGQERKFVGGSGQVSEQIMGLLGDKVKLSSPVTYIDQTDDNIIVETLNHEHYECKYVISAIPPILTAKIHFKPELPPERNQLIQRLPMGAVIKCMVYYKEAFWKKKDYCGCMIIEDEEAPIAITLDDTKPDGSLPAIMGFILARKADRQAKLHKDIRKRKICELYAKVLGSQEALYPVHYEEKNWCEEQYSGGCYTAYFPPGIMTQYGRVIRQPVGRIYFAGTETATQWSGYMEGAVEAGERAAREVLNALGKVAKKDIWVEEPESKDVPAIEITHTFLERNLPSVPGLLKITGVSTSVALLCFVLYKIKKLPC

Acetylcholinesterase [4] = target: T1, Acetylcholinesterase; experiment: In vitro inhibitory concentration against purified Acetylcholinesterase of human erythrocytes; value ranges from 0.16-0.18
Butyrylcholinesterase [5] = target: T4, Butyrylcholinesterase (Equus caballus, UniProt Q9N1N9); experiment: In vitro inhibitory concentration against Butyrylcholinesterase of horse serum; value ranges from 0.23-0.26
T4 sequence (Q9N1N9 whole entry): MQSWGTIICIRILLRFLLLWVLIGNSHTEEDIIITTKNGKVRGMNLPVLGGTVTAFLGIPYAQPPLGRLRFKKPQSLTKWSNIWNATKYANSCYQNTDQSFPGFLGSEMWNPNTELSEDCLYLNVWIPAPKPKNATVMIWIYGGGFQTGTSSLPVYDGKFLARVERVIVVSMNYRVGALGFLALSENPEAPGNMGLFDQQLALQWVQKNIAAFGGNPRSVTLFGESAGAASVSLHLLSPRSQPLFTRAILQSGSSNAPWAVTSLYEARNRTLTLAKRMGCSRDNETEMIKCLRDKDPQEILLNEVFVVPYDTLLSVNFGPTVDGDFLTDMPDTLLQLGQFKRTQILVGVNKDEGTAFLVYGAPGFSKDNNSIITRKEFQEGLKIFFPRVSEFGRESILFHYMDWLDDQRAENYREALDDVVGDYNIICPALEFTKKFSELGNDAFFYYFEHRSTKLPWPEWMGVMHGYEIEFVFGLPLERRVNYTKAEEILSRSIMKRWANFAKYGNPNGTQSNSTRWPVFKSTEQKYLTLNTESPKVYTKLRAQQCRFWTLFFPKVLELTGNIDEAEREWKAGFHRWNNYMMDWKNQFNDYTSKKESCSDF
Outline: (§1)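 Ellman assay followed, with 200 µM butyrylthiocholine as substrate. Runs were in triplicate with four-point dose-response curves. IC50 and fiducial limits came from log concentration versus % inhibition.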

[6] = target: T2, Amine oxidase [flavin-containing] B; experiment: In vitro inhibitory concentration against Monoamine oxidase B of rat brain homogenates; assay type: tissue-based
[7] = target: T3, Amine oxidase [flavin-containing] A; experiment: In vitro inhibitory concentration against Monoamine oxidase A of rat brain homogenates; value ranges from 230-820; assay type: tissue-based
Butyrylcholinesterase [8] = target: T4, Butyrylcholinesterase; experiment: In vitro inhibitory concentration against Butyrylcholinesterase of horse serum; value ranges from 0.22-1.54; outline: as §1
[9] = target: T2, Amine oxidase [flavin-containing] B; set-up: species or system Brain
[10] = target: T3, Amine oxidase [flavin-containing] A; experiment: In vitro inhibitory concentration against Monoamine oxidase A of rat brain homogenates; value ranges from 1.7-3.9; assay type: tissue-based
Acetylcholinesterase [11] = target: T1, Acetylcholinesterase; experiment: In vitro inhibitory concentration against purified Acetylcholinesterase of human erythrocytes; value ranges from 2.0-15.2
Butyrylcholinesterase [12] = target: T4, Butyrylcholinesterase; experiment: In vitro inhibitory concentration against Butyrylcholinesterase of horse serum; value ranges from 4.8-73.9; outline: as §1
[13] = target: T3, Amine oxidase [flavin-containing] A; experiment: In vitro inhibitory concentration against Monoamine oxidase A of rat brain homogenates; assay type: tissue-based
Acetylcholinesterase [14] = target: T1, Acetylcholinesterase; experiment: In vitro inhibitory concentration against purified Acetylcholinesterase of human erythrocytes; value ranges from 2.2-6.4
[15] = target: T3, Amine oxidase [flavin-containing] A; experiment: In vitro inhibitory concentration against Monoamine oxidase A of rat brain homogenates; value ranges from 0.47; assay type: tissue-based
Acetylcholinesterase [16] = target: T1, Acetylcholinesterase; experiment: In vitro inhibitory concentration against purified Acetylcholinesterase of human erythrocytes; value ranges from 1.66-3.14
Acetylcholinesterase [17] = target: T1, Acetylcholinesterase; experiment: In vitro inhibitory concentration against purified Acetylcholinesterase of human erythrocytes; value ranges from 13.6-198
Butyrylcholinesterase [18] = target: T4, Butyrylcholinesterase; experiment: In vitro inhibitory concentration against Butyrylcholinesterase of horse serum; value ranges from 2.77-15.4; outline: as §1
Acetylcholinesterase [19] = target: T1, Acetylcholinesterase; experiment: In vitro inhibitory concentration against purified Acetylcholinesterase of human erythrocytes
[20] = target: T3, Amine oxidase [flavin-containing] A; experiment: In vitro inhibitory concentration against Monoamine oxidase A of rat brain homogenates; value ranges from 75-240; assay type: tissue-based
[21] = target: T2, Amine oxidase [flavin-containing] B; experiment: In vitro inhibitory concentration against Monoamine oxidase B of rat brain homogenates; value ranges from 77-123
Acetylcholinesterase [22] = target: T1, Acetylcholinesterase; experiment: In vitro inhibitory concentration against purified Acetylcholinesterase of human erythrocytes; value ranges from 8.6-49.9

T1 sequence (P22303 whole entry): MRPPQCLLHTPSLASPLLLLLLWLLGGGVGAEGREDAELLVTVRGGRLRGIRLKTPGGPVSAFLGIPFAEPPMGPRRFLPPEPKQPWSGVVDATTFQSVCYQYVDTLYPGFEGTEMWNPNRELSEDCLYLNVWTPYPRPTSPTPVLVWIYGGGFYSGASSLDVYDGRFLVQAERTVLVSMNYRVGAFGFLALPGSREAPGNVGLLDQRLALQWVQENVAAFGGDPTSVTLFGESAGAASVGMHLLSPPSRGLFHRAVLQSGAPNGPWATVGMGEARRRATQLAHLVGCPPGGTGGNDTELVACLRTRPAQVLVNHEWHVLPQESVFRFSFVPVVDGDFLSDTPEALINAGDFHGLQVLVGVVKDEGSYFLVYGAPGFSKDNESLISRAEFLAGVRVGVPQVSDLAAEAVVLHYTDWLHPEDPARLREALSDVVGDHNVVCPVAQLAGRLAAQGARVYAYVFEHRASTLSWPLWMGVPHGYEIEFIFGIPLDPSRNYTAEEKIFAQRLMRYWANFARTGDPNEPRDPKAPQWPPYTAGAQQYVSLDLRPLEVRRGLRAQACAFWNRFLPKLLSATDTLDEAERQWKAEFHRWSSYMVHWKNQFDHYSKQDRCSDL

## C#CCN(C)CCc1cccc(OC(=O)N(C)CC)c1
Acetylcholinesterase [1]
  pIC50: 4.78
[2]
  pIC50: 6.10
[3]
  pIC50: 6.10

## C#CC(C)NCCc1cccc(OC(=O)N(C)C)c1 (stereo not drawn)
Acetylcholinesterase [4]
  pIC50: 6.77
Butyrylcholinesterase [5]
  pIC50: 6.62
[6]
  pIC50: < 3.00
[7]
  pIC50: 3.36

## C#CCNCCc1cccc(OC(=O)N(C)CC)c1
Butyrylcholinesterase [8]
  pIC50: 6.27
[9]
  pIC50: 5.11
[10]
  pIC50: 5.59

## C#CCN[C@H]1CCc2ccc(OC(=O)N(C)CCC)cc21
Acetylcholinesterase [11]
  pIC50: 5.07
Butyrylcholinesterase [12]
  pIC50: 4.91
[6]
  pIC50: < 3.00
[13]
  pIC50: < 3.00

## C#CCN(C)[C@@H](C)Cc1cccc(OC(=O)N(C)CCCCCC)c1
Acetylcholinesterase [14]
  pIC50: 5.47

## C#CCNC1CCc2ccc(O)cc21 (stereo not drawn)
[15]
  pIC50: 6.17

## CN(C)C(=O)Oc1ccc2c(c1)C(N(C)C)CC2 (stereo not drawn)
Acetylcholinesterase [16]
  pIC50: 5.67

## C#CCNC1CCc2ccc(OC(=O)N(C)C3CCCCC3)cc21 (stereo not drawn)
Acetylcholinesterase [17]
  pIC50: 4.39
Butyrylcholinesterase [18]
  pIC50: 5.25

## C#CCNC1CCc2ccc(OC(=S)N(C)C)cc21 (stereo not drawn)
Acetylcholinesterase [19]
  pIC50: < 3.30
[20]
  pIC50: 3.89
[21]
  pIC50: 4.01

## C#CCN(CC)C1CCc2ccc(OC(=O)N(C)C)cc21 (stereo not drawn)
Acetylcholinesterase [22]
  pIC50: 4.75
